Reference: publication PMC2099187 (The Journal of Cell Biology, 2007)
“Also recorded” adds a separate entry of the source. Where a SMILES comes first, the peptide text is derived from it.

Assays:
[1] = target: T1, recombinant human (rh) ECE-1 (Homo sapiens, UniProt P42892); test: Peptide degradation by rhECE-1; assay type: biochemical; conditions: for Degradation of peptide by 83 nM rhECE-1 at pH 5.5 or 7.4: 50 mM MES-KOH pH 5.5 or 50 mM Tris-HCl pH 7.4, up to 480 min
T1 sequence (P42892 1-770): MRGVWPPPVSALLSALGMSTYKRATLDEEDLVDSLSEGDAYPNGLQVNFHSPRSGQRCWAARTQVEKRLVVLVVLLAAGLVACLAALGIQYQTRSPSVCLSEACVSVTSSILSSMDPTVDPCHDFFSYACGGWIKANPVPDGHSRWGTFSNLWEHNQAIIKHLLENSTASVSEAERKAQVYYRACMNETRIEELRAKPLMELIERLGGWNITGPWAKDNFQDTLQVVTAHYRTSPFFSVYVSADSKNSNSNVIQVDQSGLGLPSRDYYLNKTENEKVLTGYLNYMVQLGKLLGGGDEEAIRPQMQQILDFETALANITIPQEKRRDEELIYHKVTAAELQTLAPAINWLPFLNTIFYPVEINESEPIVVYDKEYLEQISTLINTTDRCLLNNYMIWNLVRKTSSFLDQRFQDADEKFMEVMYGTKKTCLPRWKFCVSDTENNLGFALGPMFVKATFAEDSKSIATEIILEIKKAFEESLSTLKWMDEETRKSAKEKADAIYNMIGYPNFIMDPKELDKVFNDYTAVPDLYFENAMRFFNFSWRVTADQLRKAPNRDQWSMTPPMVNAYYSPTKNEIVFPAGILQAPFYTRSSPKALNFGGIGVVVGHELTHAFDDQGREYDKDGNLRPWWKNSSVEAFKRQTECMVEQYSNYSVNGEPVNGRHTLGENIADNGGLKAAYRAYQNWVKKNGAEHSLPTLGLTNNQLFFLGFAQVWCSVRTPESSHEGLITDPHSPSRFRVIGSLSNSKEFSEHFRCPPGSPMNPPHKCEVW
Outline: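 Where used, the ECE-1 inhibitor (100 μM) was preincubated with enzyme on ice for 30 min at matching pH before substrate was added. Products were resolved by reversed-phase HPLC and identified by MALDI TOF/TOF mass spectrometry.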

HEK-CLR-RAMP1 cells [2] = test: Endocytosis and degradation of internalized 125I-His8-CGRP; assay type: cell-based, human; conditions: 30 min after internalization; SM-19712 10 μM, bafilomycin A1 0.15 or 1 μM
[3] = system: HEK-CLR-RAMP1+βARR2-GFP cells; test: Trafficking and colocalization of β-arrestin2-GFP and CLR/RAMP1; assay type: cell-based, human; conditions: recovery up to 4 h in CGRP-free medium
Outline: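 HEK-CLR-RAMP1 cells transiently transfected with β-arrestin2-GFP had surface CLR (HA11) and RAMP1 (Myc) labelled. Cells were given CGRP (2 min to 1 h), washed, and recovered in CGRP-free medium for 1–4 h. SM-19712 10 μM, bafilomycin A1 0.15 or 1 μM, or DMSO was preincubated 20–60 min and kept throughout. After PFA fixation and confocal imaging, β-arrestin2/CLR endosomal colocalization coefficient was measured at 4 h recovery.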

HEK cells = test: BK-induced Ca2+ signaling, desensitization and resensitization; assay type: cell-based, human; conditions: SM-19712 10 μM; for Effect on response to a single BK challenge ([Ca2+]i): BK 100 nM, thiorphan 1 μM, phosphoramidon 1 μM
Outline: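 HEK cells with native B2R were loaded with Fura-2AM and [Ca2+]i read at 37°C, on coverslips or in suspension. Cells were preincubated with BK 100 nM or vehicle (10 min, 37°C), washed, recovered 0–120 min, then rechallenged with BK 100 nM. SM-19712 10 μM, bafilomycin A1 0.15 or 1 μM, or DMSO was preincubated 20–60 min and kept in buffers throughout.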

CLR/RAMP1 = CLR/RAMP1 (Rattus norvegicus, UniProt Q63118+Q9JJ74); test: pH dependency of 125I-CGRP binding to CLR/RAMP1 membranes; conditions: pH 5.5, relative to pH 7.5 (100%)
Sequence of CLR/RAMP1 (Q63118 24-464): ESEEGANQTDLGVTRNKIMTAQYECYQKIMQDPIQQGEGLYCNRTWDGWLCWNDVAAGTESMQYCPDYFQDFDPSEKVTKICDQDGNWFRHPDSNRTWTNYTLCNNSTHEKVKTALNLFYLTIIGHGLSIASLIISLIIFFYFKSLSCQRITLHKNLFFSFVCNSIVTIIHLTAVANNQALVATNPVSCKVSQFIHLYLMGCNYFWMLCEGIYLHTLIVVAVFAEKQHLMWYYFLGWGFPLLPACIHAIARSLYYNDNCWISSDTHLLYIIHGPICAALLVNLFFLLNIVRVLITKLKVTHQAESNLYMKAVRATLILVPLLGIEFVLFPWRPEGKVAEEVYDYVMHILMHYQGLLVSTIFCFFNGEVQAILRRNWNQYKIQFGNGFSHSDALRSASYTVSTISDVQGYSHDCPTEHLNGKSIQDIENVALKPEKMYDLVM
Sequence of CLR/RAMP1 (Q9JJ74 27-148): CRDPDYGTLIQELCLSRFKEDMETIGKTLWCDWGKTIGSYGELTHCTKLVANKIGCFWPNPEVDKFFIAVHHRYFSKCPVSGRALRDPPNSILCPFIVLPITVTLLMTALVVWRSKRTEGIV

HEK-CLR-RAMP1 cells [4] = test: CGRP-induced Ca2+ signaling, desensitization and resensitization; assay type: cell-based, human
Outline: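 HEK-CLR-RAMP1 cells were loaded with Fura-2AM; [Ca2+]i read at 37°C. Single challenge used CGRP 30 nM. For desensitization/resensitization: CGRP 100 nM or vehicle (1 h, 37°C), wash, 0–6 h recovery, CGRP 30 nM rechallenge. Variants: SM-19712 10 μM (20–60 min preincubation, kept throughout); ECE-1 or non-targeting siRNA pools, 72 h; transient ECE-1a-d-GFP. Response given as % of vehicle-treated cells, n ≥ 3.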

SK-N-MC cells = test: CGRP-induced Ca2+ signaling, desensitization and resensitization; assay type: cell-based, human; conditions: challenge 100 nM
Outline: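 SK-N-MC cells (endogenous CLR/RAMP1) were loaded with Fura-2AM for [Ca2+]i at 37°C. Single challenge used CGRP 100 nM. Desensitization: CGRP 100 nM or vehicle (1 h, 37°C), wash, CGRP-free recovery (4 h for resensitization), then CGRP 100 nM rechallenge. SM-19712 10 μM or DMSO was preincubated 20–60 min and kept throughout. Response was expressed as % of vehicle-treated cells.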

[5] = system: HEK-CLR-RAMP1 cells expressing ECE-1c-HSV; test: Cell surface ECE-1c-HSV by flow cytometry; assay type: cell-based, human; conditions: CGRP 100 nM, 30 min, 37°C
Outline: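 HEK-CLR-RAMP1 cells transiently expressing ECE-1c-HSV were bound with goat anti-HSV (1 h, 4°C), washed, and exposed to CGRP 100 nM or vehicle (30 min, 37°C). They were then stained with FITC anti-goat (1:200, 1 h, 4°C) and analysed by flow cytometry. Secondary-only background was subtracted; surface signal was expressed relative to 4°C cells (100%).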

rhECE-1 = test: rhECE-1; conditions: human, 37°C, up to 720 min
HEK-AT1AR cells = test: Resensitization of ATII-induced Ca2+ signaling; assay type: cell-based, human; conditions: ATII 100 nM 1 h 37°C, wash, 2 h recovery, challenge 100 nM; unpublished data; mean ± SE
Outline: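 HEK-AT1AR cells were exposed to ATII (100 nM) or vehicle for 1 h at 37°C, washed, and allowed to recover in agonist-free medium at 37°C. They were then rechallenged with ATII (100 nM) while [Ca2+]i was measured. The [Ca2+]i change is expressed as % of the vehicle-pretreated response. Inhibitor (10 μM) or DMSO was preincubated 20–60 min and kept in buffers throughout. Mean ± SE, n ≥ 3.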

[6] = peptide 250 μM, rhECE-1 83 nM, 37°C, HPLC

`NC(N)=NCCC[C@H](NC(=O)[C@H](Cc1ccccc1)NC(=O)[C@@H]1CCCN1C(=O)[C@H](CO)NC(=O)[C@H](Cc1ccccc1)NC(=O)CNC(=O)[C@@H]1CCCN1C(=O)[C@@H]1CCCN1C(=O)[C@@H](N)CCCN=C(N)N)C(=O)O` [BK, bradykinin] (H-RPPGFSPFR-OH) was tested, and the “Degradation of peptide by 83 nM rhECE-1 at pH 5.5 or 7.4” value (“Degradation … at pH 5.5 or 7.4” below) [1, 6] was “degraded BK at pH 5.5 and 7.4” and the “pH dependence of the rate of degradation by rhECE-1” value ([1]; rhECE-1 83 nM, pH 5.5 versus pH 7.4, 37°C, HPLC) was “faster at pH 5.5”.

For `CO/C1=C\C(C)=C\[C@@H](C)[C@@H](O)[C@@H](C)C/C(C)=C/C=C/[C@H](OC)[C@@H]([C@@H](C)[C@@H](O)[C@H](C)[C@@]2(O)C[C@@H](O)[C@H](C)[C@@H](C(C)C)O2)OC1=O` [bafilomycin A1], the “Effect on degradation of internalized 125I-His8-CGRP” value (HEK-CLR-RAMP1 cells [2]) was “prevented degradation”, the “Effect on localization of CLR (RAMP1) and β-arrestin2 during recovery” value [3] was “caused retention of CLR, RAMP1, and β-arrestin2 in endosomes for up to 4 h recovery” and the “Effect on desensitization of BK-induced Ca2+ signaling” value (HEK cells; bafilomycin A1 0.15 or 1 μM) was “had no effect”. For the same molecule, the “Effect on resensitization of BK-induced Ca2+ signaling” value (HEK cells; bafilomycin A1 0.15 or 1 μM, 0–120 min recovery) was “had no effect”.

For `CC(C)C[C@H](NP(=O)(O)O[C@@H]1O[C@@H](C)[C@H](O)[C@@H](O)[C@H]1O)C(=O)N[C@@H](Cc1c[nH]c2ccccc12)C(=O)O` [phosphoramidon], the “Effect on response to a single BK challenge ([Ca2+]i)” value (HEK cells) was “did not affect responses to a single BK challenge”.

`O=C(O)CNC(=O)C(CS)Cc1ccccc1` (centres unmarked) [thiorphan] was tested, and the “Effect on response to a single BK challenge ([Ca2+]i)” value (HEK cells) was “did not affect responses to a single BK challenge”.

In the case of Calcitonin gene-related peptide [CGRP], the “Bonds hydrolysed by rhECE-1 (major products separated by HPLC)” value ([1]; pH 5.5, products CGRP[15–26], CGRP[27–37], CGRP[1–24], CGRP[1–26]) is reported as “Gly^14-Leu^15, Lys^24-Asp^25, and Asn^26-Phe^27”, the “Degradation of peptide by rhECE-1 at endosomal pH 5.5” value ([1]; peptide 250 μM, rhECE-1 83 or 415 nM, 37°C, 50 mM MES-KOH pH 5.5, 0–720 min, reversed-phase HPLC) is reported as “degraded CGRP in a concentration-dependent manner” and the “Degradation of peptide by rhECE-1 at extracellular fluid pH 7.4” value ([1]; peptide 250 μM, rhECE-1, 37°C, 50 mM Tris-HCl pH 7.4, reversed-phase HPLC) is reported as “minimal”. For the same molecule, the “Peptide bound to CLR/RAMP1 at endosomal pH 5.5” value (CLR/RAMP1) was ~20%, the “Desensitization of CGRP-induced Ca2+ signals by preincubation with agonist” value (HEK-CLR-RAMP1 cells [4]; CGRP 100 nM 1 h 37°C, 0 h recovery, challenge 30 nM) was “complete desensitization” and the “Resensitization of responses to CGRP in cells with active ECE-1” value (HEK-CLR-RAMP1 cells [4]; CGRP 100 nM 1 h, wash, 0–6 h recovery, challenge 30 nM) was “fully resensitized at 4–6 h recovery”. For the same molecule, the “Resensitization of CGRP-induced Ca2+ signaling, HEK cells expressing CLR/RAMP1 alone (control)” value (HEK-CLR-RAMP1 cells [4]; after 2 h recovery, mean ± SE) was 33 ± 2%, the “Resensitization of CGRP-induced Ca2+ signaling, cells overexpressing ECE-1c” value (HEK-CLR-RAMP1 cells [4]; at 2 h recovery, mean ± SE) was 75 ± 5% and the “Desensitization of responses to CGRP by preincubation with agonist” value (SK-N-MC cells; CGRP 100 nM 1 h 37°C) was “completely desensitized”. For the same molecule, the “Resensitization of responses to CGRP” value (SK-N-MC cells; after 4 h recovery, mean ± SE) was 54 ± 5% and the “Effect on constitutive endocytosis of ECE-1c-HSV (cell surface ECE-1c)” value [5] was “did not affect this endocytosis”.

For “SCNTATCVTHRLAGLLSRSGGVVKDNFVPTNVGSEAF-NH2”, the cleaved bond (rhECE-1) was “Gly14-Leu15, major; also recorded: Lys24-Asp25, major; also recorded: Asn26-Phe27, major”.

“angiotensin (AT) I (DRVYIHPFHL; Angiotensin-1; UniProt P01019 25-34, looked up) [ATI]” was tested, and the “Degradation … at pH 5.5 or 7.4” value [1, 6] was “degraded ATI under the same conditions”.

“angiotensin II (DRVYIHPF; Angiotensin-2; UniProt P01019 25-32, looked up) [ATII]” was tested, and the “Degradation … at pH 5.5 or 7.4” value [1, 6] was “no detectable degradation at up to 480 min”.

With angiotensin II [ATII] the “Resensitization of ATII-induced Ca2+ signaling at 2 h” value (HEK-AT1AR cells) was 96 ± 3%.
